For the assay, the target named is T1, SET7/9 (Homo sapiens, UniProt Q8WTS6).
T1 sequence (Q8WTS6 1-366): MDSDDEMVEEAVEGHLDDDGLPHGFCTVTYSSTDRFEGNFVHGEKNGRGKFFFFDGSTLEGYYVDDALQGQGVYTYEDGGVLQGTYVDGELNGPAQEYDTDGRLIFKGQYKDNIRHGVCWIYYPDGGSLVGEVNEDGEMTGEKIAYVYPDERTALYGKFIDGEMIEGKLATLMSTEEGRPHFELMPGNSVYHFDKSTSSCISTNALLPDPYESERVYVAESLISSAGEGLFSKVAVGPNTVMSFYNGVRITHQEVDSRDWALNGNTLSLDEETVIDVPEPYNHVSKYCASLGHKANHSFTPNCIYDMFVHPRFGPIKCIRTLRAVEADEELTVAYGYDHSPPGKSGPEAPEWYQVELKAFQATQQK
In words: Western blot of SET7/9 protein level in 22Rv1 cells. In kind it is cell-based. Conditions: indicated concentration, 24 h, WB. The method, boiled down:
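22Rv1 cells were treated with the test compound at the indicated concentrations for 24 h. Cells were lysed in RIPA containing protease inhibitor cocktail, and protein was resolved by SDS-PAGE and transferred to PVDF. Primary antibody was applied overnight at 4 °C, with β-actin as loading control. Blots are representative of two independent experiments.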
In general terms: Immunoblotting shows a protein as a band on a membrane.

Data on 1 compound can be found in PMC10925177 (bioRxiv, 2024).

In the case of `COc1cc2c(NC3CCN(CCCC(=O)NCCCCCCCCCCCC(=O)N[C@H](C(=O)N4C[C@H](O)C[C@H]4C(=O)NCc4ccc(-c5scnc5C)cc4)C(C)(C)C)CC3)nc(N3CCC(F)(F)CC3)nc2cc1OCCCN1CCCC1` [Compound 10, (2S,4R)-1-((S)-2-(12-(4-(4-((2-(4,4-difluoropiperidin-1-yl)-6-methoxy-7-(3-(pyrrolidin-1-yl)propoxy)quinazolin-4-yl)amino)piperidin-1-yl)butanamido)dodecanamido)-3,3-dimethylbutanoyl)-4-hydroxy-N-(4-(4-methylthiazol-5-yl)benzyl)pyrrolidine-2-carboxamide], the SET7/9 degradation result was “cannot induce the degradation”.
